Laboratory results taken from ChEMBL document CHEMBL3352617, “Discovery of 9-(1-phenoxyethyl)-2-morpholino-4-oxo-pyrido[1,2-a]pyrimidine-7-carboxamides as oral PI3Kβ inhibitors, useful as antiplatelet agents” (Bioorg Med Chem Lett, 2014).

How the values were obtained:
[1] = Antiplatelet activity against human platelet assessed as inhibition of collagen-induced platelet rich plasma aggregation by light transmission aggregometry; type: functional, cell-free
Method in brief: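 Human platelet rich plasma stimulated with collagen. Aggregation read by light transmission aggregometry in an in-house 96-well plate format.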

[2] = Lipophilicity, log D of the compound at pH 7.4 by HPLC method; type: physicochemical; details: buffer
Method in brief: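 LogD measured experimentally at pH 7.4 by an HPLC method.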

[3] = Apparent permeability across apical to basolateral side of human Caco2 cells at 10 uM at pH 6.5 by LC-tandem MS analysis; type: ADME, cell-based; details: Caco-2, pH 6.5
Method in brief: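 Caco-2 monolayers, apical-to-basolateral transport at pH 6.5. Result given as apparent permeability (Papp).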

Hepatocyte = assay: Intrinsic clearance in human hepatocytes at 2 uM by LCMS analysis; type: ADME, cell-based
Method in brief: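 Test compound incubated with human hepatocytes. Intrinsic clearance and half-life derived from compound disappearance.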

[4] = target: Phosphatidylinositol 4,5-bisphosphate 3-kinase catalytic subunit alpha isoform (Homo sapiens, UniProt P42336); assay: Inhibition of human recombinant PI3Kalpha assessed as PIP3 production by AlphaScreen assay
[5] = target: Phosphatidylinositol 4,5-bisphosphate 3-kinase catalytic subunit beta isoform (Homo sapiens, UniProt P42338); assay: Inhibition of human recombinant PI3Kbeta assessed as PIP3 production by AlphaScreen assay
Chain of Phosphatidylinositol 4,5-bisphosphate 3-kinase catalytic subunit beta isoform (P42338 whole entry, canonical isoform): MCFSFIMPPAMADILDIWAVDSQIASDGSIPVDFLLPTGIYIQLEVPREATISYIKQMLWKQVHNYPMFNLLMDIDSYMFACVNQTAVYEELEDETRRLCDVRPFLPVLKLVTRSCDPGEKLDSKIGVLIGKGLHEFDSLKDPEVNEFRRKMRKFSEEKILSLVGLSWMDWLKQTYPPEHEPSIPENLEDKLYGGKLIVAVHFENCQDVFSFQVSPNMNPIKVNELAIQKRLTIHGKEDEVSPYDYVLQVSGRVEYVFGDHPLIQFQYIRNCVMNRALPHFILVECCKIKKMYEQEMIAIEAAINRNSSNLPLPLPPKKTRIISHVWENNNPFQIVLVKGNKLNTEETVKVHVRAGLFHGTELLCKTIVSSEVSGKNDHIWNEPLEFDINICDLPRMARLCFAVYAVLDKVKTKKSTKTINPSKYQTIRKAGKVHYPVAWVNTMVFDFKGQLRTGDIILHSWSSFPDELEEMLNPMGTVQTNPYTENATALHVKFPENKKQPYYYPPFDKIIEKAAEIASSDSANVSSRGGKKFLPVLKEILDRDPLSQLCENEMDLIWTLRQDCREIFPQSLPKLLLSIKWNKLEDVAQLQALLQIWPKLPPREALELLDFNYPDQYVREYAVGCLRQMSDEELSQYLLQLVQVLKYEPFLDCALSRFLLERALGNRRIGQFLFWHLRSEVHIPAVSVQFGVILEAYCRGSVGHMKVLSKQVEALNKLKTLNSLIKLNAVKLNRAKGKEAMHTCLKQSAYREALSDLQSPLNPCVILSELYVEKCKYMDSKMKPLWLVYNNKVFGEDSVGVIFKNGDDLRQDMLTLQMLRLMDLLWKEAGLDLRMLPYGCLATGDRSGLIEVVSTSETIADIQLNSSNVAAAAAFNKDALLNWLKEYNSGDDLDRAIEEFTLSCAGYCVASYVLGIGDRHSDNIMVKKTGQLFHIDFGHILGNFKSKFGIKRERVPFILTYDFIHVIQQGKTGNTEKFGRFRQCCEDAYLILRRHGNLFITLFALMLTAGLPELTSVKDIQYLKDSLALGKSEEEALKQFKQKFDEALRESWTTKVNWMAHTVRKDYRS

Chain of Phosphatidylinositol 4,5-bisphosphate 3-kinase catalytic subunit alpha isoform (P42336 whole entry, canonical isoform): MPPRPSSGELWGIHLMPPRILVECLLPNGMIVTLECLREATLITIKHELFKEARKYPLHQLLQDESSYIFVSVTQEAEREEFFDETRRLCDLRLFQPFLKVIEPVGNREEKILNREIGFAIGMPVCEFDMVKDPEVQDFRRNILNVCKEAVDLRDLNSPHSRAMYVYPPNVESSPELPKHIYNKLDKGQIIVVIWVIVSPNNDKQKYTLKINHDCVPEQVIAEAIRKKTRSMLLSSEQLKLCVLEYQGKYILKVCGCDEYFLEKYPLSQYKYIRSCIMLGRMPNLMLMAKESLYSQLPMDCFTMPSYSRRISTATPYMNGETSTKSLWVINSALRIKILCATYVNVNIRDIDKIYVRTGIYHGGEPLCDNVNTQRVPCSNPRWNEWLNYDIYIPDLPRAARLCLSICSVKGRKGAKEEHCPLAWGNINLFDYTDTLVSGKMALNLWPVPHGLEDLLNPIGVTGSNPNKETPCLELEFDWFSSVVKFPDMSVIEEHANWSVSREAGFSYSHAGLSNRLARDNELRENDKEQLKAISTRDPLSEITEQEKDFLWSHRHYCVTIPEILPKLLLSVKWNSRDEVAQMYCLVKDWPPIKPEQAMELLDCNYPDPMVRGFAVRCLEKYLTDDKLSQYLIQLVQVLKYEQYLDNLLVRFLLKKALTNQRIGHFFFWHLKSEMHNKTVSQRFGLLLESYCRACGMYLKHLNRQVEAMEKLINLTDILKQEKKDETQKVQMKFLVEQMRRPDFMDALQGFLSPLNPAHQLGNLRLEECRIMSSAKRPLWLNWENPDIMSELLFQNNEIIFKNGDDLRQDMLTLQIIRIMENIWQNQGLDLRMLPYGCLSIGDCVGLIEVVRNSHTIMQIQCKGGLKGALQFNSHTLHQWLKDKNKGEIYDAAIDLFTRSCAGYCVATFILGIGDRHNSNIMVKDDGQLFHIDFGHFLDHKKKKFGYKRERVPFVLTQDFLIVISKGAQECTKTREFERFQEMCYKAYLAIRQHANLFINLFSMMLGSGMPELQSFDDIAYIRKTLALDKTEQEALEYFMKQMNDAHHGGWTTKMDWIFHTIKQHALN

| SMILES | IC50 [1] | logD [2] | Papp A→B at 10 µM [3] | Intrinsic clearance (CLint) (Hepatocyte) | IC50 [4] | IC50 [5] |
| --- | --- | --- | --- | --- | --- | --- |
| Cc1cccc(OC(C)c2cc(C(=O)N(C)CCO)cn3c(=O)cc(N4CCOCC4)nc23)c1 (racemic) | 5000 nM | 2.8 |  |  |  |  |
| CC(Oc1ccccc1F)c1cc(C(=O)N(C)CCO)cn2c(=O)cc(N3CCOCC3)nc12 (racemic) | 2100 nM | 2.3 |  |  |  |  |
| Cc1cc([C@@H](C)Nc2ccccc2C(=O)NS(C)(=O)=O)c2nc(N3CCOCC3)cc(=O)n2c1 |  | 0.9 | 0.11 ×10⁻⁶ cm/s | 15 µL/min | 160 nM | 12 nM |
| Cc1cc(C(C)Nc2cccc(C(=O)O)c2)c2nc(N3CCOCC3)cc(=O)n2c1 (racemic) |  | 0.3 | 0.9 ×10⁻⁶ cm/s | < 4 µL/min |  |  |
| CC(Oc1cccc(C#N)c1)c1cc(C(=O)N(C)CCO)cn2c(=O)cc(N3CCOCC3)nc12 (racemic) | 1500 nM | 2 |  |  |  |  |
| Cc1cc(C(C)Nc2ccccc2S(=O)(=O)O)c2nc(N3CCOCC3)cc(=O)n2c1 (racemic) |  | 0.3 | < 0.05 ×10⁻⁶ cm/s | < 4 µL/min |  |  |
| Cc1cc(C(C)Nc2ccccc2-c2nnn[nH]2)c2nc(N3CCOCC3)cc(=O)n2c1 (racemic) |  | 0.8 | 0.08 ×10⁻⁶ cm/s | 18.1 µL/min |  |  |
| Cc1cc(C(C)Nc2cc(Cl)ccc2C(=O)O)c2nc(N3CCOCC3)cc(=O)n2c1 (racemic) |  | 1.2 | 15 ×10⁻⁶ cm/s | 11.9 µL/min |  |  |
| COc1ccccc1OC(C)c1cc(C(=O)N(C)CCO)cn2c(=O)cc(N3CCOCC3)nc12 (racemic) | 9600 nM | 1.9 |  |  |  |  |
| Cc1c(F)cccc1OC(C)c1cc(C(=O)N(C)CCO)cn2c(=O)cc(N3CCOCC3)nc12 (racemic) | 700 nM | 3.3 |  |  |  |  |
| Cc1cc([C@@H](C)Nc2ccccc2C(=O)NO)c2nc(N3CCOCC3)cc(=O)n2c1 |  | 1.5 | 52 ×10⁻⁶ cm/s | 30.2 µL/min | 2880 nM | 84 nM |
| COc1cccc(OC(C)c2cc(C(=O)N(C)CCO)cn3c(=O)cc(N4CCOCC4)nc23)c1 (racemic) | 1900 nM | 2.3 |  |  |  |  |
| Cc1cc(OC(C)c2cc(C(=O)N(C)CCO)cn3c(=O)cc(N4CCOCC4)nc23)ccc1F (racemic) | 2500 nM | 2.9 |  |  |  |  |

Other lines, results leading:

| IC50 [1] | logD [2] | Papp A→B at 10 µM [3] | Intrinsic clearance (CLint) (Hepatocyte) | IC50 [4] | IC50 [5] | SMILES |
| --- | --- | --- | --- | --- | --- | --- |
|  | 2 | 4.3 ×10⁻⁶ cm/s | < 4 µL/min |  |  | CC(Nc1ccccc1)c1cc(C(=O)N(C)CCO)cn2c(=O)cc(N3CCOCC3)nc12 (racemic) |
| 400 nM | 2.3 |  |  |  |  | CC(Oc1ccccc1)c1cc(C(=O)N(C)CCO)cn2c(=O)cc(N3CCOCC3)nc12 (racemic) |
|  | 0.6 | 0.04 ×10⁻⁶ cm/s | < 4 µL/min |  |  | CC(Nc1ccccc1)c1cc(C(=O)O)cn2c(=O)cc(N3CCOCC3)nc12 (racemic) |
|  |  | 66 ×10⁻⁶ cm/s | 20 µL/min | 5800 nM |  | Cc1cc(C(C)Nc2ccccc2)c2nc(N3CCOCC3)cc(=O)n2c1 (racemic) |
|  | 1.7 |  | < 4 µL/min |  |  | CC(Nc1ccccc1)c1cc(C(=O)NCCN(C)C)cn2c(=O)cc(N3CCOCC3)nc12 (racemic) |
|  | 2.7 | 26.9 ×10⁻⁶ cm/s | < 4 µL/min |  |  | CC(Nc1ccccc1)c1cc(C(=O)N2CCOCC2)cn2c(=O)cc(N3CCOCC3)nc12 (racemic) |
|  | 2.7 | 35.4 ×10⁻⁶ cm/s | 4.3 µL/min |  |  | CC(Nc1ccccc1)c1cc(C(=O)N(C)C)cn2c(=O)cc(N3CCOCC3)nc12 (racemic) |
|  | 0.6 | 1 ×10⁻⁶ cm/s | < 4 µL/min |  |  | CC(Nc1ccccc1)c1cc(C(=O)N(C)CC(=O)O)cn2c(=O)cc(N3CCOCC3)nc12 (racemic) |
| 700 nM | 3 |  |  |  |  | Cc1ccccc1OC(C)c1cc(C(=O)N(C)CCO)cn2c(=O)cc(N3CCOCC3)nc12 (racemic) |
|  | 1.5 |  | < 4 µL/min |  |  | CC(Nc1ccccc1)c1cc(C(=O)NCCN2CCNCC2)cn2c(=O)cc(N3CCOCC3)nc12 (racemic) |
